“And” between values parts separate entries of the source, which are not always exact repeats. Equal values may be shown once.
What was measured:
Assay type in all cases: functional, cell-based
[1] = system: HX62 cell line; test: Cytotoxic activity in a panel of Human ovarian tumor HX/62 cell line after 96h of drug exposure
In short: (§1)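 SRB growth-inhibition assay. Cells were seeded at (3-8) × 10^3 per well and left to attach overnight. Platinum agents were added after serial dilution, in quadruplicate wells, with continuous 96 h exposure. Growth in treated and control wells was quantified by staining with 0.4% SRB dissolved in 1% acetic acid.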

[2] = system: 41M; test: Cytotoxic activity in a panel of Human ovarian tumor 41M cell line after 96h of drug exposure; in short: as §1
[3] = system: 41M; test: Cytotoxic activity in a panel of Human ovarian tumor 41M/CDDP cell line after 96h of drug exposure; in short: as §1
[4] = system: CH1; test: Cytotoxic activity in a panel of Human ovarian tumor CH1/CDDP cell line after 96h of drug exposure; in short: as §1
[5] = system: A2780; test: Cytotoxic activity in a panel of Human ovarian tumor A2780/CDDP cell line after 96h of drug exposure; in short: as §1
[6] = system: CH1; test: Cytotoxic activity in a panel of Human ovarian tumor CH1 cell line after 96h of drug exposure; in short: as §1
[7] = system: SK-OV-3; test: Cytotoxic activity in a panel of Human ovarian tumor SKOV-3 cell line after 96h of drug exposure; in short: as §1
[8] = system: 41M; test: RF(Resistant factor) is determined from the ratio of IC50 of 41M to the IC50 of CDDP cell lines
[9] = system: A2780; test: RF(Resistant factor) is determined from the ratio of IC50 of A2780 to the IC50 of CDDP cell lines
[10] = system: CH1; test: RF(Resistant factor) is determined from the ratio of IC50 of CH1 to the IC50 of CDDP cell lines
[11] = system: A2780; test: Cytotoxic activity in a panel of Human ovarian tumor A2780 cell line after 96h of drug exposure; in short: as §1

Substance | IC50 [1] | IC50 [2] | IC50 [3] | IC50 [4] | IC50 [5] | IC50 [6] | IC50 [7] | RF [8] | RF [9] | RF [10] | IC50 [11]
CISPLATIN [listing 1 of 2 here] | 25000 nM | 540 nM | 1700 nM | 1450 nM | 6200 nM | 180 nM | 8000 nM | – | – | – | –
CISPLATIN [listing 2 of 2 here] | – | – | – | – | – | – | – | 3.1 | 11.7 | 8 | –
trans-[{PtCl(NH3)2}-mu-{NH2(CH2)6NH2}-cis-{PtCl2(NH3)}]Cl [listing 1 of 2 here] | 24000 nM and 12500 nM | 2500 nM and 2400 nM | 670 nM and 1300 nM | 970 nM and 980 nM | 890 nM and 340 nM | 300 nM and 220 nM | 31000 nM and 17700 nM | – | – | – | 280 nM and 66 nM
trans-[{PtCl(NH3)2}-mu-{NH2(CH2)6NH2}-cis-{PtCl2(NH3)}]Cl [listing 2 of 2 here] | – | – | – | – | – | – | – | 0.27 and 0.53 | 3.2 and 5.2 | 3.2 and 4.4 | –
trans-[{PtCl(NH3)2}-mu-{NH2(CH2)6NH2}-trans-{PtCl(NH3)2}] [listing 1 of 2 here] | 11000 nM and 14000 nM | 1900 nM and 7400 nM | 410 nM and 1800 nM | – | 1200 nM and 4900 nM | – | 15300 nM and 87000 nM | – | – | – | 66 nM and 250 nM
trans-[{PtCl(NH3)2}-mu-{NH2(CH2)6NH2}-trans-{PtCl(NH3)2}] [listing 2 of 2 here] | – | – | – | – | – | – | – | 0.21 and 0.24 | 18 and 19.6 | 3.3 and 2 | –

Reference: ChEMBL document CHEMBL1133621, “Synthesis, characterization, and cytotoxicity of trifunctional dinuclear platinum complexes: comparison of effects of geometry and polyfunctionality on biological activity” (J Med Chem, 2000)
